According to ChEMBL document CHEMBL1135816, “6-Aryl-1,4-dihydro-benzo[d][1,3]oxazin- 2-ones: a novel class of potent, selective, and orally active nonsteroidal progesterone receptor antagonists” (J Med Chem, 2002):

Tests used:
[1] = Plasma clearance (Cl) for the compound in female rats for a dose of 1 mg/kg administered intravenously; format: ADME, organism-based; set-up: dose 1 mg/kg, route intravenous; conditions: rat, iv, read-out: Clp (converted)
[2] = biological target: T1, Progesterone receptor (Rattus norvegicus) (UniProt Q63449); assay: inhibitory activity against progesterone receptor (PR) in ovariectomized mature female rat complement C3 model; format: functional
T1 sequence (whole entry): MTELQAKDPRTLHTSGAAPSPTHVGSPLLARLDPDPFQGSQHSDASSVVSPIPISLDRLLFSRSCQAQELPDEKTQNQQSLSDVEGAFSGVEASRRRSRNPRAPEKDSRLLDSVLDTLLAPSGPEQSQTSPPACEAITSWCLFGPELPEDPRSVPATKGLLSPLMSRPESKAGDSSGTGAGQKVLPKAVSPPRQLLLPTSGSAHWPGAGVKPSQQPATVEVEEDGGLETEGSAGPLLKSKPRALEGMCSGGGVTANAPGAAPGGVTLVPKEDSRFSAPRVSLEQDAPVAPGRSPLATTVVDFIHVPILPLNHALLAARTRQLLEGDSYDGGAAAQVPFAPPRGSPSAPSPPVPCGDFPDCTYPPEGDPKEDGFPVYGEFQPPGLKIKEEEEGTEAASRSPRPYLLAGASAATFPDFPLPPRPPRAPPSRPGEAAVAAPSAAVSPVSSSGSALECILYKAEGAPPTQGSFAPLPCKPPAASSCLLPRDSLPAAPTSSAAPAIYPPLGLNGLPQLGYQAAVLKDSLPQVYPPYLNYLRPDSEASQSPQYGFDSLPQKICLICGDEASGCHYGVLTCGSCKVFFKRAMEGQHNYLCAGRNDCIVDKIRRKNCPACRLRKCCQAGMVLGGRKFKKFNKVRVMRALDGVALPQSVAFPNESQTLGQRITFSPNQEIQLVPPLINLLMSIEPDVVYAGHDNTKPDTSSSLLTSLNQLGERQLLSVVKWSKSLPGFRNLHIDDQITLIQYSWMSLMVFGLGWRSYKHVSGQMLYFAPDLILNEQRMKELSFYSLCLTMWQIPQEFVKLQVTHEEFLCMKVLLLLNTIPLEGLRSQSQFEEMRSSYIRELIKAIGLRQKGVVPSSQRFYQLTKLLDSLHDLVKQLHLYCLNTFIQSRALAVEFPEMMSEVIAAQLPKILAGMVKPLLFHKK
Outline: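 Adult ovariectomized rats given oral doses; read-out is reversal of progestin down-regulation of estrogen-induced complement C3 synthesis in uterine epithelium. ED50 averaged from at least duplicate determinations.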

[3] = biological target: Estrogen receptor (Homo sapiens, UniProt Q92731+P03372); assay: Antagonist activity against the Estrogen Receptor (ER); format: functional
[4] = Area under the curve (AUC) for the compound in female rats for a dose of 1 mg/kg administered intravenously.; format: ADME, organism-based; set-up: dose 1 mg/kg, route intravenous; conditions: rat, in vivo, iv
[5] = Half life in female rats for a dose of 1 mg/kg administered intravenously.; format: ADME, organism-based; set-up: dose 1 mg/kg, route intravenous; conditions: rat, in vivo, iv
[6] = biological target: T2, Progesterone receptor (Homo sapiens, UniProt P06401); assay: Antagonist activity against progesterone receptor (PR) in an alkaline phosphatase assay in the T47D human breast carcinoma cell line; format: functional, cell-based
T2 sequence (P06401 whole entry): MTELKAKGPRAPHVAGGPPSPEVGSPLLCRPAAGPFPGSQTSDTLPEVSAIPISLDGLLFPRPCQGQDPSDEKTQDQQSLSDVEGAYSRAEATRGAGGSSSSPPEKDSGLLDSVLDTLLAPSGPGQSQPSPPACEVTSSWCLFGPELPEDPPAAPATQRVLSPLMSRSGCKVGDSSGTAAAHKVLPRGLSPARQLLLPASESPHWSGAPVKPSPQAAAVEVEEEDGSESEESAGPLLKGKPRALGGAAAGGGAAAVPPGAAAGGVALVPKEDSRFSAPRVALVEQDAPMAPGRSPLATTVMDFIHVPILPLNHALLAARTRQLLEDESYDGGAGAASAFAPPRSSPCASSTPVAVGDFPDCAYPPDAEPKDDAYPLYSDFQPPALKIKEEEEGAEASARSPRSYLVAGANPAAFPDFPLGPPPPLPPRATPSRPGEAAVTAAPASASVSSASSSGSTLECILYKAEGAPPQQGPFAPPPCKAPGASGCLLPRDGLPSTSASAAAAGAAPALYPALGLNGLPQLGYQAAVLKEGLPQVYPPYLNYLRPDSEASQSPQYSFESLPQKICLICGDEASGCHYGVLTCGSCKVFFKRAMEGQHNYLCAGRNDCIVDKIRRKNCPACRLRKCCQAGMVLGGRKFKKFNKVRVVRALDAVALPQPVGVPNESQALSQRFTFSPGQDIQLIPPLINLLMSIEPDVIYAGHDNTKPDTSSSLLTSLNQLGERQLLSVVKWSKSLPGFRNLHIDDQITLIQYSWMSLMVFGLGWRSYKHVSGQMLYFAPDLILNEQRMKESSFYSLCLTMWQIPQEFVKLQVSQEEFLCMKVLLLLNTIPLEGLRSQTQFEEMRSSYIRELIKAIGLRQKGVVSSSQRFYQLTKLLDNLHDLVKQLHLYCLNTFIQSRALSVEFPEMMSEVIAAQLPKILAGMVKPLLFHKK

SMILES	clearance [1] [mL/min/kg]	ED50 [2] [mg/kg]	IC50 [3] [nM]	AUC [4] [ng·h/mL]	half-life [5] [h]	IC50 [6] [nM]
CC1(C)OC(=O)Nc2ccc(-c3cc(F)cc(C#N)c3)cc21	3.67	1	> 10000	3690	7.7	
CC1(C)OC(=O)Nc2ccc(-c3ccc(F)c(Cl)c3)cc21		2.5	> 10000			23
CC1(C)OC(=O)Nc2ccc(-c3coc(C#N)c3)cc21						8
